Assay results taken from ChEMBL document CHEMBL4765345, “Design, synthesis, and biological evaluation of dual targeting inhibitors of histone deacetylase 6/8 and bromodomain BRPF1” (Eur J Med Chem, 2020).

Assays:
Histone deacetylase 1 = Histone deacetylase 1 (Homo sapiens, UniProt Q13547); assay: Inhibition of recombinant human HDAC1 at 1 uM using Z-(Ac)Lys-AMC as substrate after 90 mins by fluorescence based micro plate assay
How it was run: (§1)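 Recombinant human HDAC1 or HDAC6 incubated 90 min at 37 °C with 10.5 μM ZMAL (Z-(Ac)Lys-AMC) and increasing inhibitor concentrations, using a homogeneous fluorescence assay. Fluorescence read at Ex 390/Em 460 nm.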

HL-60 [1] = assay: Antiproliferative activity against human HL60 assessed as reduction in cell growth at 100 uM by CellTiter-non radioactive cell proliferation assay; assay type: functional
[2] = molecular target: T1, Protein deacetylase HDAC6 (Homo sapiens) (UniProt Q9UBN7); assay: Inhibition of recombinant human HDAC6 at 10 uM using Z-(Ac)Lys-AMC as substrate after 90 mins by fluorescence based micro plate assay; how it was run: as §1
T1 sequence (whole entry): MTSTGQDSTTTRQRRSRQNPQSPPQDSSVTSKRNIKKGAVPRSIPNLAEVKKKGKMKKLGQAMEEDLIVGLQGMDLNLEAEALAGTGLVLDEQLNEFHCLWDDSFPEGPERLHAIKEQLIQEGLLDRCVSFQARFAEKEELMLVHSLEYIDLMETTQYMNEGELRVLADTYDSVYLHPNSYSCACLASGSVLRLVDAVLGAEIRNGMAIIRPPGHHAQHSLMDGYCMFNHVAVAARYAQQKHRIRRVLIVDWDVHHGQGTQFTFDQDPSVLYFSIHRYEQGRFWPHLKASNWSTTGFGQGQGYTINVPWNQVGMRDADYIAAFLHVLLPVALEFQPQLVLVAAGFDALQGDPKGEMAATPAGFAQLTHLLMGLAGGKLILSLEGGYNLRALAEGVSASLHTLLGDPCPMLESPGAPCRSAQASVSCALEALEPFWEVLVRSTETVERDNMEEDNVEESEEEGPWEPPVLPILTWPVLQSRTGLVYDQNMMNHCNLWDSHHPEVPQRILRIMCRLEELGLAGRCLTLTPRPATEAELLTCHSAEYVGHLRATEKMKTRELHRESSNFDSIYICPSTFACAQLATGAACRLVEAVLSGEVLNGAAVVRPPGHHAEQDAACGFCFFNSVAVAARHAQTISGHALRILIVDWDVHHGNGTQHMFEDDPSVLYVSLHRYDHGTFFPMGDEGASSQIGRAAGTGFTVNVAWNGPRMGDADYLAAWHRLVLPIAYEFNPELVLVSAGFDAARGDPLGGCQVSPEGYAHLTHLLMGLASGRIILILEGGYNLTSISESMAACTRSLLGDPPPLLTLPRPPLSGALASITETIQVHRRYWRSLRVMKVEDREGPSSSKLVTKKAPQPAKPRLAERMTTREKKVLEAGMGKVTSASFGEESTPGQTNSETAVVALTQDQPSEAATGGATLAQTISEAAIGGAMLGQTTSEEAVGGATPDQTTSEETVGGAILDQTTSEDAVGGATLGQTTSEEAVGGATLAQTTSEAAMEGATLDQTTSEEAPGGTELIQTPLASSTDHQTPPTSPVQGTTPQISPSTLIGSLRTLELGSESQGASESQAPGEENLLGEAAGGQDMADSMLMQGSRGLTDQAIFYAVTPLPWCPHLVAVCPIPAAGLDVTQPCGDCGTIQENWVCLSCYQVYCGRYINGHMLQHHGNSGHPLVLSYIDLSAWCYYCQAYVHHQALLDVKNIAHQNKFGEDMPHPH

[3] = molecular target: T1, Protein deacetylase HDAC6 (Homo sapiens); assay: Inhibition of recombinant human HDAC6 at 1 uM using Z-(Ac)Lys-AMC as substrate after 90 mins by fluorescence based micro plate assay; how it was run: as §1
HL-60 [4] = assay: Antiproliferative activity against human HL60 assessed as reduction in cell growth at 4 uM by CellTiter-non radioactive cell proliferation assay; assay type: functional
How it was run: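 HL60 cells plated at 5000 per well and given inhibitor or DMSO vehicle immediately. Compounds diluted from 200x DMSO stocks; three replicates per concentration. Growth read by CellTiter 96 Aqueous (MTS) assay. GI50 is the concentration cutting metabolically active cells by 50% versus DMSO control, taken from absorbance against log concentration.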

Peregrin = molecular target: T2, Peregrin (Homo sapiens, UniProt P55201); assay: Binding affinity to BRPF1 (unknown origin) by Isothermal titration calorimetry; conditions: read-out: Kd
T2 sequence (P55201 whole entry): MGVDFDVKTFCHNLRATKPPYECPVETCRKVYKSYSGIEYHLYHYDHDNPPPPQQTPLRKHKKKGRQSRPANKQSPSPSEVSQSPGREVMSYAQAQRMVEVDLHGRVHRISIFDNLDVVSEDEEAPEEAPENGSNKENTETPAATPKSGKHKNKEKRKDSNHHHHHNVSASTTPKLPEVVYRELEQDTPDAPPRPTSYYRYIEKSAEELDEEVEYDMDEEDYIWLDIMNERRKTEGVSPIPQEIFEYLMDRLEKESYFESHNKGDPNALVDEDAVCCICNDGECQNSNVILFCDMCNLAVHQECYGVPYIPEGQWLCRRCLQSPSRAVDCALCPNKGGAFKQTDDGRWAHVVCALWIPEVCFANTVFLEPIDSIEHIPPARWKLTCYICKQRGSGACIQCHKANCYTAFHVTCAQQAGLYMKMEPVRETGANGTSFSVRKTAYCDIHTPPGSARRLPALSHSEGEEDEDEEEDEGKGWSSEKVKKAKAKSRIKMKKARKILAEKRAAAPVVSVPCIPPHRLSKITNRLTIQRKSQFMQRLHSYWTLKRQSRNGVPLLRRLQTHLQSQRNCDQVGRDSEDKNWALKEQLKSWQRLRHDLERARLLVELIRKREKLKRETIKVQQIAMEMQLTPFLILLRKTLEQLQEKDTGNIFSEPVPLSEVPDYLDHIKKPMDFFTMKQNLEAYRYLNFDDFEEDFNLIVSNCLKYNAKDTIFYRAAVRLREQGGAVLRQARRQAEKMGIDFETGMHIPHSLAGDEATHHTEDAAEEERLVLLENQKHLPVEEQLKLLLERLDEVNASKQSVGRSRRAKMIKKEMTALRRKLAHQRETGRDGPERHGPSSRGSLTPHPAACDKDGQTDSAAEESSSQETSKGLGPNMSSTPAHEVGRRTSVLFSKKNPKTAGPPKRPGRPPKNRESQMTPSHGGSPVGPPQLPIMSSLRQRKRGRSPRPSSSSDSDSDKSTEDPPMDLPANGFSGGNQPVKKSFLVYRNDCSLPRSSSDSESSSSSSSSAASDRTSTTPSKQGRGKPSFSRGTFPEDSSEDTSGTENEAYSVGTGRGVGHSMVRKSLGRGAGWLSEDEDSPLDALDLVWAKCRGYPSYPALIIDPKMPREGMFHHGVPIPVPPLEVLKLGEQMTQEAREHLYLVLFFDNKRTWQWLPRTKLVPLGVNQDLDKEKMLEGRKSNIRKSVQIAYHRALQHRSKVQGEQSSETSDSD
How it was run: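 Isothermal titration calorimetry with recombinant BRPF1 (200–400 μM) in the injection syringe titrated into ligand (20–40 μM) in the sample cell. Kd was fitted from the titrations and reported with its P99 interval.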

Sequence of Histone deacetylase 1 (Q13547 whole entry): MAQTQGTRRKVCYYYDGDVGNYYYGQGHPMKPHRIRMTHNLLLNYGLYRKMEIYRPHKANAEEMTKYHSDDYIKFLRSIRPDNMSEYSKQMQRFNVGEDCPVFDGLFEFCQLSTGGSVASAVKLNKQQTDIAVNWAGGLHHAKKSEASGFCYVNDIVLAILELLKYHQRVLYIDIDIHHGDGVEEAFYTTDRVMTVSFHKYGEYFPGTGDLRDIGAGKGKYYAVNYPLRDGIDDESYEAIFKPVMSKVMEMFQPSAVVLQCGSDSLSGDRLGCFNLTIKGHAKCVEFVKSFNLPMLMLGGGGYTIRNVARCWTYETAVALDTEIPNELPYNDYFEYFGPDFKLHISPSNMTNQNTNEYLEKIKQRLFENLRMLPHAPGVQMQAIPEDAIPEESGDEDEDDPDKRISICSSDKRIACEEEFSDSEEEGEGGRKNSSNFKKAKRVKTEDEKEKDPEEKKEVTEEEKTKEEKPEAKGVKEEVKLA

inhibition (Histone deacetylase 1): 6%
inhibition [2]: 64%
inhibition [3]: 21%
Kd (Peregrin): 67 nM
SMILES: COc1ccc(C(=O)NO)cc1S(=O)(=O)Nc1ccc2c(c1)cc(C)c(=O)n2C
inhibition at 100 µM (HL-60 [1]): 39%
inhibition at 4 µM (HL-60 [4]): 25%
